# Screening results from PubChem BioAssay.
# Most compounds without a hit are left out; they make up all but 2.3% or so of the library.
# TRPC4 act: opens the mouse TRPC4 cation channel | Q9QUQ5 | HEK293 TRPC4beta/mu-opioid, Fluo4 calcium fluorescence; active compounds read high | B-score at 10 µM | actives 0.49% (n = 310,000);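 active = B-score above 5 SD of library B-scores, and initial fluorescence ratio not above library mean plus 5 SD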;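 note: positive B-score marks a calcium rise read as TRPC4 activation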
#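 System – HEK293 cells stably co-expressing mouse TRPC4beta and mu-opioid receptor · Signal – Fluo4 calcium-sensitive dye fluorescence, kinetic, 1 Hz baseline · Benchmarks – buffer (low) and maximal DAMGO (high) · Read-out – B score of integrated fluorescence ratio per well · Incubation – dye loading 45 min room temperature, 110 s kinetic read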
# TRPC4 potent: allosterically enhances the mouse TRPC4 cation channel; AID 2227; actives 0.42% (n = 310,000); HEK293 TRPC4beta/mu-opioid, DAMGO EC20, Fluo-4 Ca2+ flux; active compounds read high; B-score at 10 µM; Q9QUQ5;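 active = B-score of calcium response area above 5 SD of library B-scores, with initial fluorescence ratio within 5 SD of library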;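 note: B-score of integrated fluorescence ratio over time as area under calcium response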
# TRPC4 block: blocks the mouse TRPC4 cation channel; Q9QUQ5; HEK293 TRPC4beta/mu-opioid, DAMGO-evoked Fluo4 calcium flux; active compounds read low; B-score at 10 µM; actives 0.39% (n = 300,000);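 active = B-score over 3 SD under the library average, no early fluorescence shift, positive overall ratio signal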
#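 material = TRPC4beta/mu-opioid receptor HEK293 cell line | probe or stimulus = sequential submaximal and maximal DAMGO stimulation | compound dosing = one concentration per compound | measured by = Fluo4 Ca2+ flux fluorescence | evaluation = integrated fluorescence ratio relative to baseline, converted to per-well B score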
# TRPC6 inhibitor: blocks the mouse TRPC6 cation channel; Q61143; B-score at 10 µM; AID 2553; actives 1.1% (n = 310,000); HEK293-TRPC6, membrane potential dye, ACh-evoked depolarization; active compounds read low;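 active = B-score under library mean minus 3 SD, initial fluorescence not abnormally high, positive integrated signal ratio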;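 note: B-score derived from integrated fluorescence ratio over the kinetic read; more negative B-score means stronger inhibition of depolarization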
# Target sequence (Q61143 whole entry, looked up): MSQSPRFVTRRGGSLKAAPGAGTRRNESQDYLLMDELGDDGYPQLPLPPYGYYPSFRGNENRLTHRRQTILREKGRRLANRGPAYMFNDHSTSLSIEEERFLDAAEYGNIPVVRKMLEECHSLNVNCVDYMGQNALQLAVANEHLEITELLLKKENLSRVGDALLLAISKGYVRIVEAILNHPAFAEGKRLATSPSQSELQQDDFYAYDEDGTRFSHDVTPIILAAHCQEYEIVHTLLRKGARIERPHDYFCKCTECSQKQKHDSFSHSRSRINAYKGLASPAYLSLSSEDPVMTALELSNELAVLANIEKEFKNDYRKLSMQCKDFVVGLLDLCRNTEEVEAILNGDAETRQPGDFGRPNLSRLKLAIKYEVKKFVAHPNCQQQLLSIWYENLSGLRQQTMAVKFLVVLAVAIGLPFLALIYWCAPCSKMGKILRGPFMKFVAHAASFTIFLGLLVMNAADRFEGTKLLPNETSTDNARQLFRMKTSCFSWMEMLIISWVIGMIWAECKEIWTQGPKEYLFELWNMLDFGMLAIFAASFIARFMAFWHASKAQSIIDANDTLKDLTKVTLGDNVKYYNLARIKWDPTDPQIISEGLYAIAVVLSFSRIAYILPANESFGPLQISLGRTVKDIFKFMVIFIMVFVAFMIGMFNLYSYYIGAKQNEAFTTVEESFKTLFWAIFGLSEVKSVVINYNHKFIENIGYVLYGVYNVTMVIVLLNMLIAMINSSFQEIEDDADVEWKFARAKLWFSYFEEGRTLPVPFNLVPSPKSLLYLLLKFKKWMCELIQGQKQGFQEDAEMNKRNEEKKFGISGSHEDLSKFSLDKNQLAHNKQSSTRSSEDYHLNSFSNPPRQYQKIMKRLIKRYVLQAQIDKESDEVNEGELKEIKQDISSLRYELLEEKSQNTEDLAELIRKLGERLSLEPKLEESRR
# TRPC6 activator: activates the mouse TRPC6 cation channel; Q61143; HEK293-TRPC6 membrane potential dye fluorescence; active compounds read high; B-score at 10 µM; actives 0.13% (n = 310,000); AID 2550;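 active = B-score of the integrated fluorescence ratio above library mean plus 3 SD, and starting fluorescence ratio within library mean plus 5 SD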;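 note: higher score means more depolarization so channel activation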
# TRPC4 sel inh 2: second selectivity test of TRPC6 inhibitors: effect on mouse TRPC4; actives 42% (n = 920); shares compounds with TRPC6 inhibitor; HEK293 TRPC4/MOR, membrane potential dye fluorescence; channel activated by saturating DAMGO dose; AID 2776; inhibition, % at 10 µM;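 active = compounds whose fluorescence signal differed from control wells by over 3 SD, either direction, in both duplicate plates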
# TRPC4 spec: mouse TRPC4 off-target activity of TRPC6 inhibitors; HEK293 TRPC4/mu-opioid, membrane potential fluorescence; AID 2777; actives 61% (n = 920); activity change, negative = inhibition, % at 10 µM; shares compounds with TRPC6 inhibitor;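 active = rise or fall in signal beyond 3 SD of buffer-only wells in both replicate plates, either sign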;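 note: integrated kinetic ratio of fluorescence range over baseline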
# HEK293 MPD ctr 2-1: parental HEK293 nonspecific activity of TRPC6 inhibitors, second screen. shares compounds with TRPC6 inhibitor. parental HEK293 membrane potential dye fluorescence; maximal acetylcholine challenge after compound addition. AID 2779. signal change vs control, % at 10 µM. actives 31% (n = 920);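 active = membrane potential signal moving either way by over 3 SD of the maximum-effect control, in both duplicate plates, meaning non-specific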
# HEK293 MPD ctr-1: parental HEK293 nonspecific activity of TRPC6 inhibitors | shares compounds with TRPC6 inhibitor | parental HEK293 membrane potential dye fluorescence | membrane potential signal change, % at 10 µM | actives 60% (n = 920) | AID 2780;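 active = membrane potential signal shifting up or down by more than 3 SD of buffer-only wells, on both duplicate plates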
# HEK293 MPD ctr-2: parental HEK293 nonspecific activity of TRPC6 modulators | shares compounds with TRPC6 inhibitor | membrane potential signal change, % at 10 µM | membrane potential dye fluorescence | AID 488924 | actives 51% (n = 2,400);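 active = membrane potential signal moves up or down beyond 5 SD from buffer-only wells, on both duplicate plates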
# HEK293 MPD ctr 2-2: parental HEK293 nonspecific activity of TRPC6 modulators, second screen | shares compounds with TRPC6 inhibitor | inhibition, % at 10 µM | actives 14% (n = 2,400) | membrane potential dye fluorescence; after compound, maximal acetylcholine stimulation;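 active = membrane potential signal drops by more than 5 SD from the mean control signal, in both duplicate plates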;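 note: plate controls were acetylcholine ECmax control wells for no effect and buffer only wells for full effect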
# TRPC4/MOR mod: mouse TRPC4 off-target activity of TRPC6 modulators; HEK293 TRPC4/mu-opioid, membrane potential fluorescence; percent change from control (negative = decrease, positive = increase), % at 10 µM; shares compounds with TRPC6 inhibitor; actives 69% (n = 2,400);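 active = membrane potential signal moved up or down beyond 5 SD of buffer control wells, in both duplicate plates, actives on both sides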;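 note: plate controls were assay buffer wells for no effect and DAMGO maximal-effect wells for full effect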
# TRPC4 ctr inh 2: second selectivity test of TRPC6 modulators against mouse TRPC4; shares compounds with TRPC6 inhibitor; HEK293 TRPC4/mu-opioid, membrane potential dye fluorescence; stimulated with maximal-effect DAMGO; inhibition, % at 10 µM; actives 55% (n = 2,400); AID 488928;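 active = drop in membrane potential signal beyond 5 SD of the control wells in both duplicate plates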;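 note: TRPC4 counter screen for TRPC6 hits run under conditions tuned for TRPC6 not TRPC4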
# TRPC6 inh conf: mouse TRPC6 inhibitor confirmation; HEK293-TRPC6, membrane potential dye, ACh-evoked depolarization; actives 43% (n = 3,300); inhibition, % at 10 µM; shares compounds with TRPC6 inhibitor;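 active = fluorescence ratio falls more than 5 SD below the full-stimulation control mean, in both duplicate runs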;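 note: integrated fluorescence ratio of peak minus minimum over baseline after agonist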
# TRPC6 act confirm: mouse TRPC6 activator confirmation; actives 11% (n = 2,800); activation, % at 10 µM; shares compounds with TRPC6 inhibitor; HEK293-TRPC6 membrane potential dye fluorescence, FDSS; AID 488961;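 active = ratio signal rise beyond 5 SD above unstimulated control wells' mean, seen in both duplicate runs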;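 note: plate controls were buffer EC0 wells for no effect and acetylcholine ECmax response for full effect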
# * marks the source's active call; other numbers are inactive results; i = inactive; / = not tested or not shown.
SMILES,TRPC4 act,TRPC4 potent,TRPC4 block,TRPC6 inhibitor,TRPC6 activator,HEK293 MPD ctr-2,HEK293 MPD ctr 2-2,TRPC4/MOR mod,TRPC4 ctr inh 2,TRPC6 inh conf,TRPC6 act confirm,others
O=C(NC(=S)NC1C2CC3CC(C2)CC1C3)C12CC3CC(CC(C3)C1)C2 (configuration not stated),i,i,i,-8*,i,/,/,/,/,i,i,TRPC4 sel inh 2=i;TRPC4 spec=i;HEK293 MPD ctr 2-1=i;HEK293 MPD ctr-1=i
Cn1c(=O)c2c(nc3n2CC(COc2ccccc2)O3)n(C)c1=O (configuration not stated),i,i,i,i,i,/,/,/,/,/,/,
CCCCN(C)C1=Nc2cccc3cccc1c23,i,i,i,-7.5*,i,-194%*,i,-42%*,69%*,56%*,i,
CCCCn1c(N)c(N(CCOC)C(=O)c2cc(CC)c(C)s2)c(=O)[nH]c1=O,i,i,i,i,i,/,/,/,/,/,/,
COc1cc(OC)cc(C(=O)N2CCC(n3c(C)nc4cc(F)ccc43)CC2)c1,i,i,i,i,20*,i,i,i,i,/,163%*,
COC(=O)c1[nH]c2cc(C)ccc2c1NC(=O)CN1CCCc2ccccc21,i,i,i,-11*,i,/,/,/,/,i,i,TRPC4 sel inh 2=i;TRPC4 spec=-10%*;HEK293 MPD ctr 2-1=i;HEK293 MPD ctr-1=i
CCC1(CC)NC(=O)N(CC(=O)OC(C)C(=O)Nc2ccccc2OC)C1=O (configuration not stated),i,i,i,i,i,/,/,/,/,/,/,
CCN(CC)CCOC(=O)C1(C2CCCCC2)CCCCC1,i,i,i,-6.2*,i,182%*,77%*,40%*,i,76%*,/,
O=C(c1ccc(Cl)c(S(=O)(=O)N2CCOCC2)c1)N(c1ccccn1)C1CCCCC1,i,i,i,-6*,i,170%*,i,30%*,i,i,/,
O=C(Nc1ccccc1-c1ccccc1)C(=O)Nc1ccccc1-c1ccccc1,i,i,i,i,i,/,/,/,/,/,/,
Cc1ccc(C(=O)Nc2nc3ccccc3n2CCN2CCCC2)cc1,i,i,i,-11*,i,-130%*,74%*,-30%*,88%*,92%*,i,
O=C(Nc1ccc(N2CCOCC2)cc1)c1ccc(Cl)nc1,i,i,i,i,i,/,/,/,/,/,/,
COC(=O)c1[nH]c2ccccc2c1NC(=O)CN1CCN(Cc2ccc3c(c2)OCO3)CC1,i,i,i,-5.6*,i,i,i,i,66%*,57%*,i,
